The source made the active and inactive calls. The rule behind the calls is not given here.
Columns and labels:
T47D [1] = assay: Antiestrogenic activity in human T47D cells assessed as drug level causing inhibition of 100 pM E2-enhanced cell proliferation to level equivalent to 50 pM E2 after 96 hrs by alamar blue assay; format: functional
Outline: (§1)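 Cells seeded at 1 × 10^4 per well in phenol red-free RPMI with 5% DCC-treated FBS. E2 was added from a 20 nM solution to give 100 pM and preincubated 1 h at 37 °C, 5% CO2. Compounds were then added at 0.1, 1, 10 and 100 µM for 96 h, with serially diluted tamoxifen as positive control. Antagonism was judged from cell populations. iEqE values were obtained by linear regression over four concentrations.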

MCF7 [2] = assay: Antiestrogenic activity in human MCF7 cells assessed as drug level causing inhibition of 100 pM E2-enhanced cell proliferation to level equivalent to 50 pM E2 after 96 hrs by alamar blue assay; format: functional; outline: as §1
T47D [3] = assay: Antiestrogenic activity in human T47D cells assessed as inhibition of E2-enhanced cell proliferation at 0.1 to 100 uM after 96 hrs by alamar blue assay; format: functional; outline: as §1
T47D [4] = assay: Antiestrogenic activity in human T47D cells assessed as drug level causing inhibition of 100 pM E2-enhanced cell proliferation to level equivalent to 10 pM E2 after 96 hrs by alamar blue assay; format: functional; outline: as §1
T47D [5] = assay: Stimulation of human T47D cell proliferation up to 100 uM after 96 hrs by alamar blue assay relative to estradiol; format: functional, cell-based
Outline: (§2)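 Compounds were given alone at 0.1, 1, 10 and 100 µM, and stimulation of proliferation was compared with estradiol at 1–100 pM. Cell proliferation assay as in an earlier report.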

MCF7 [6] = assay: Antiestrogenic activity in human MCF7 cells assessed as drug level causing inhibition of 100 pM E2-enhanced cell proliferation to level equivalent to 1 pM E2 after 96 hrs by alamar blue assay; format: functional; outline: as §1
MCF7 [7] = assay: Stimulation of human MCF7 cell proliferation up to 100 uM after 96 hrs by alamar blue assay relative to estradiol; format: functional, cell-based; outline: as §2
T47D [8] = assay: Antiestrogenic activity in human T47D cells assessed as drug level causing inhibition of 100 pM E2-enhanced cell proliferation to level equivalent to 1 pM E2 after 96 hrs by alamar blue assay; format: functional; outline: as §1
MCF7 [9] = assay: Antiestrogenic activity in human MCF7 cells assessed as drug level causing inhibition of 100 pM E2-enhanced cell proliferation to level equivalent to 10 pM E2 after 96 hrs by alamar blue assay; format: functional; outline: as §1

Row | Structure (SMILES) | Activity (T47D [1]) [µM] | Activity (MCF7 [2]) [µM] | inhibition (INH) (T47D [3]) [%] | Activity (T47D [4]) [µM] | Activity (T47D [5]) | Activity (MCF7 [6]) [µM] | Activity (MCF7 [7]) | Activity (T47D [8]) [µM] | Activity (MCF7 [9]) [µM]
1 | COc1cc(O)ccc1O[C@@H]1O[C@H](CO[C@@H]2OC[C@@H](O)[C@H](O)[C@H]2O)[C@@H](O)[C@H](O)[C@H]1O [CAPPAROSIDE A] | <0.1 | <0.1 | >50 | >100 | inactive | >100 | inactive | >100 | 0.3
2 | COc1cc([C@H](O[C@@H]2O[C@H](CO)[C@@H](O)[C@H](O)[C@H]2O)[C@@H](CO)Oc2c(OC)cc(/C=C/CO)cc2OC)ccc1O | <0.1 | <0.1 | >50 | >100 | inactive | >100 | inactive | >100 | 6
3 | C[C@@H](/C=C/[C@]1(O)[C@]2(C)CO[C@@]1(C)CC(=O)C2)O[C@@H]1O[C@H](CO)[C@@H](O)[C@H](O)[C@H]1O [SPIONOSIDE B] | 0.2 | <0.1 |  | 61 | inactive | 15 | inactive | >100 | <0.1
4 | COc1cc([C@H]2OC[C@H]3[C@@H]2CO[C@@H]3c2cc(OC)c(O[C@@H]3O[C@H](CO)[C@@H](O)[C@H](O)[C@H]3O)c(OC)c2)cc(OC)c1O | <0.1 | <0.1 |  | 19 | inactive | <0.1 | inactive | >100 | <0.1
5 | COc1cc(/C=C/CO)ccc1O[C@@H]1O[C@H](COC(=O)/C=C/c2ccc(O)c(O)c2)[C@@H](O)[C@H](O)[C@H]1O [KHAINAOSIDE C] | <0.1 | 4 | >90 | <0.1 | inactive | 5 | inactive | >100 | 4
6 | CCCc1ccc(O[C@@H]2O[C@H](CO)[C@@H](O)[C@H](O)[C@H]2O)c(OC)c1 | <0.1 | <0.1 | >50 | >100 | inactive | 0.4 | inactive | >100 | <0.1
7 | CC/C(=C(\c1ccccc1)c1ccc(OCCN(C)C)cc1)c1ccccc1 [TAMOXIFEN] | 0.1 | 0.1 |  | 0.7 |  | 0.4 |  | 9 | 0.2
8 | OC[C@H]1O[C@@H](Oc2cc([C@H]3OC[C@]4(O)[C@@H](c5ccc6c(c5)OCO6)OC[C@]34O)ccc2O)[C@H](O)[C@@H](O)[C@@H]1O [KHAINAOSIDE A] | <0.1 | <0.1 |  | <0.1 | inactive | <0.1 | inactive | 3 | <0.1
9 | COc1cc(O[C@@H]2O[C@H](CO)[C@@H](O)[C@H](O)[C@H]2O)ccc1O [TACHIOSIDE] | <0.1 | <0.1 |  | 10 | inactive | >100 | inactive | >100 | 0.2
10 | COc1cc(C[C@H](CO)[C@@H](CO[C@@H]2O[C@H](CO)[C@@H](O)[C@H](O)[C@H]2O)Cc2cc(OC)c(O)c(OC)c2)cc(OC)c1O | 0.6 | <0.1 |  | >100 | inactive | 93 | inactive | >100 | 0.8
11 | COc1cc(O)cc(OC)c1O[C@@H]1O[C@H](CO)[C@@H](O)[C@H](O)[C@H]1O [LEONURISIDE] | 0.4 | <0.1 |  | 39 | inactive | >100 | inactive | >100 | <0.1
12 | OC[C@@H]1Oc2ccc([C@H]3OC[C@H]4[C@@H]3CO[C@@H]4c3ccc(O)c(O)c3)cc2O[C@H]1c1ccc(O)c(O)c1 [PRINCEPIN] | 0.4 | 0.3 |  | 1 | inactive | 7 | inactive | 6 | 4
13 | COc1cc([C@H]2OC[C@H]3[C@@H]2CO[C@@H]3c2ccc(O[C@@H]3O[C@H](CO)[C@@H](O)[C@H](O)[C@H]3O)c(OC)c2)ccc1O | <0.1 | <0.1 | >90 | <0.1 | inactive | <0.1 | inactive | >100 | <0.1
14 | Oc1ccc([C@H]2OC[C@H]3[C@@H]2CO[C@@H]3c2ccc(O)c(O)c2)cc1O | 0.2 | 0.2 |  | 26 | inactive | 94 | inactive | 73 | 31
15 | OC/C=C/c1ccc2c(c1)O[C@H](c1ccc(O)c(O)c1)[C@@H](CO)O2 [ISOAMERICANOL A] | <0.1 | <0.1 |  | 9 | inactive | >100 | inactive | >100 | 6
16 | COc1cc([C@H]2Oc3c(OC)cc(/C=C/CO)cc3[C@@H]2CO)ccc1O[C@@H]1O[C@H](CO)[C@@H](O)[C@H](O)[C@H]1O | <0.1 | 0.3 |  | 63 | inactive | >100 | inactive | >100 | >100
17 | COc1cc([C@H]2OC[C@H]3[C@@H]2CO[C@@H]3c2cc(OC)c(O)c(OC)c2)ccc1O[C@@H]1O[C@H](CO)[C@@H](O)[C@H](O)[C@H]1O [ISOEUCOMMIN A] | <0.1 | <0.1 | >90 | <0.1 | inactive | <0.1 | inactive | >100 | <0.1
18 | COc1cc([C@H]2OC[C@H]3[C@@H]2CO[C@@H]3c2cc(OC)c(O)c(OC)c2)cc(OC)c1O [SYRINGARESINOL] | <0.1 | 2 |  | 1 | inactive | 5 | inactive | 7 | 4
